In ChEMBL document CHEMBL1153414, “Discovering potent inhibitors against the beta-hydroxyacyl-acyl carrier protein dehydratase (FabZ) of Helicobacter pylori: structure-based design, synthesis, bioassay, and crystal structure determination” (J Med Chem, 2009) one finds MIC, IC50 and inhibition data, which are given here for 48 compounds.

Converted amounts (≈) assume the structure as drawn. The source made the active and inactive calls. The calls are words filed in the database; no cut-off is given here. Bounds are passed on as bounds.

The subject of assay [1] is Helicobacter pylori. Nature of the assay: Antimicrobial activity against Helicobacter pylori SS1 by standard agar dilution method. The assay is classed as functional. Put shortly: (§1)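 Inoculum: H. pylori swabbed into sterile saline to 2.0 McFarland turbidity. Plates incubated at 37 °C under microaerobic gas (85% N₂, 10% CO₂, 5% O₂), read after 3 days. Compound-free agar as control.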
For orientation: Agar dilution tests growth on a series of plates holding different concentrations.

Assay [2] deals with Helicobacter pylori. The experiment in a line: Antimicrobial activity against Helicobacter pylori ATCC 43504 by standard agar dilution method. The assay is classed as functional. An outline of the steps: as §1
Assay [3] in a line: Inhibition of Helicobacter pylori FabZ. Put shortly: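 Spectrophotometric HpFabZ assay following the drop in A260 as crotonoyl-CoA converts to β-hydroxybutyryl-CoA. Compounds in 1% DMSO preincubated with enzyme 1 h before starting the reaction. IC50 from logistic fit of dose-response inhibition data. Means of three determinations.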
The subject of assay [4] is Helicobacter pylori. Nature of the assay: Inhibition of Helicobacter pylori FabZ at 50 uM. Put shortly:
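HpFabZ activity read spectrophotometrically as the A260 decrease during crotonoyl-CoA conversion to β-hydroxybutyryl-CoA. Single inhibitor level of 50 µM, compound in 1% DMSO preincubated with enzyme for 1 h before assay start.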

The term MIC denotes the least concentration at which growth counts as inhibited. The IC50 is the concentration needed to halve the response being measured. Lower therefore signals higher potency. Turning to `O=C(N/N=C/c1cc(Br)c(O)c(Br)c1O)c1ccc2cc(Br)ccc2c1`, the MIC worked out at 50 µg/mL (≈ 92.1 µM) against Helicobacter pylori [1] and 100 µg/mL (≈ 184 µM) against Helicobacter pylori [2]. Further, in assay [3], inhibition was half-maximal at 3.55 µM (IC50).
The inhibition is how much of the control response was suppressed. `COCCN1C(=O)/C(=C\c2ccc(-c3ccc(Cl)c(C(=O)OC)c3)o2)S/C1=N/c1ccc(Br)cc1`: in the assay with Helicobacter pylori [4], the inhibition entry was “inactive”.
For `COCCN1C(=O)/C(=C\c2ccc(-c3ccc(Cl)c(C(=O)OC)c3)o2)S/C1=N/c1ccc(F)cc1`, in the assay with Helicobacter pylori [4], the inhibition result was “inactive”.
`COCCN1C(=O)/C(=C\c2ccc(-c3ccc(Cl)c(C(=O)OC)c3)o2)S/C1=N/c1cccc(C(F)(F)F)c1` showed an inhibition in the assay on Helicobacter pylori [4] of 19.9%.
On the same count and under the same terms, with `COCCN1C(=O)/C(=C\c2ccc(-c3ccc(Cl)c(C(=O)OC)c3)o2)S/C1=N/c1ccc(OC)cc1` the entry was “inactive”.
On the same count and under the same terms, with `COCCN1C(=O)/C(=C\c2ccc(-c3cc(C(=O)OC)ccc3Cl)o2)S/C1=N/c1ccccc1` the entry was “inactive”; with `O=C(N/N=C/c1ccc(O)cc1O)c1cccnc1`, 25.6%; with `COCCN1C(=O)/C(=C\c2ccc(-c3ccc(Cl)c(C(=O)OC)c3)o2)S/C1=N/c1ccccc1C(F)(F)F`, “inactive”.
Same read-out and setting: with `O=C(N/N=C/c1cc(Br)c(O)c(Br)c1O)c1cccs1` the figure was 72%; with `COCCN1C(=O)/C(=C\c2ccc(-c3ccc(Cl)c(C(=O)OC)c3)o2)S/C1=N/c1ccccc1F`, 10%.
Take `O=C(N/N=C/c1cc(Br)c(O)c(Br)c1O)c1ccc(-c2ccc(O)cc2)cc1`: the MIC against Helicobacter pylori [1] and in the assay on Helicobacter pylori [2] was above 100 µg/mL in each case. In assay [3], the IC50 was determined as 42.7 µM.
For `COCCN1C(=O)/C(=C\c2ccc(-c3ccc(Cl)c(C(=O)OC)c3)o2)S/C1=N/c1ccc(C(F)(F)F)cc1`, the inhibition result with Helicobacter pylori [4] was “inactive”.
As to `COCCN1C(=O)/C(=C\c2ccc(-c3ccc(Cl)c(C(=O)OC)c3)o2)S/C1=N/c1ccccc1OC`, the inhibition result with Helicobacter pylori [4] is “inactive”.
Regarding `O=C(N/N=C/c1cc(Br)c(O)c(Br)c1O)c1ccc(F)cc1`, in the assay on Helicobacter pylori [4], the inhibition worked out at 85%. Also, in assay [3], the half-inhibitory concentration (IC50) was 6.43 µM.
Take `O=C(N/N=C/c1cc(Br)c(O)c(Br)c1O)c1cc2ccccc2cc1O`: the MIC with Helicobacter pylori [1] and with Helicobacter pylori [2] was 100 µg/mL (≈ 208 µM) each time. Further, the concentration for half-maximal inhibition (IC50) in assay [3] worked out at 0.86 µM.
Turning to `O=C(N/N=C/c1cc(Br)c(O)c(Br)c1O)c1ccc2c(c1)Cc1ccccc1-2`, the MIC turned out to be 100 µg/mL (≈ 199 µM) against Helicobacter pylori [1] and 50 µg/mL (≈ 99.6 µM) against Helicobacter pylori [2]. The compound also yielded an IC50 in assay [3] of 3.75 µM.
As to `CCN(CC)CCN1C(=O)/C(=C\c2ccc(-c3ccc(Cl)c(C(=O)OC)c3)o2)S/C1=N/c1ccccc1`, the inhibition entry with Helicobacter pylori [4] was “inactive”.
Regarding `O=C(N/N=C/c1cc(Br)c(O)c(Br)c1O)c1ccc(Br)cc1`, the MIC in the assay with Helicobacter pylori [1] and in the assay on Helicobacter pylori [2] was 100 µg/mL (≈ 203 µM) in each case. The inhibition in the assay with Helicobacter pylori [4] is 94.2%.
Turning to `O=C(N/N=C/c1cc(Br)c(O)c(Br)c1)c1cccnc1`, in the assay on Helicobacter pylori [4], the inhibition stood at 62.1%.
Still for that read-out and setting: with `O=C(N/N=C/c1cc(Br)c(O)c(Br)c1O)c1ccco1` the figure was 39.4%.
Consider `O=C(N/N=C/c1cc(Br)c(O)c(Br)c1O)c1ccc(Cl)cc1`, for which the MIC in the assay on Helicobacter pylori [1] and in the assay on Helicobacter pylori [2] was above 100 µg/mL throughout. The compound further gave an inhibition in the assay with Helicobacter pylori [4] of 93.8%.
In the case of `COc1ccc(C(=O)N/N=C/c2cc(Br)c(O)c(Br)c2O)cc1`, the inhibition in the assay on Helicobacter pylori [4] is 81.4%.
For `COCCN1C(=O)/C(=C\c2ccc(-c3ccc(Cl)c(C(=O)OC)c3)o2)S/C1=N/c1ccccc1Br`, the inhibition result with Helicobacter pylori [4] is “inactive”.
The same measure, in the same setting: with `COCCN1C(=O)/C(=C\c2ccc(-c3ccc(Cl)c(C(=O)O)c3)o2)S/C1=N/c1ccccc1` the figure was 63.9%; with `COCCN1C(=O)/C(=C\c2ccc(-c3ccc(Cl)c(C(=O)OC)c3)o2)S/C1=N/c1cccc(OC)c1`, 12.6%.
As for `O=C(N/N=C/c1cc(Br)c(O)c(Br)c1O)c1ccc2ccccc2c1O`, the MIC in the assay with Helicobacter pylori [1] and against Helicobacter pylori [2] was 100 µg/mL (≈ 208 µM) in each case. In the assay on Helicobacter pylori [4], this compound had an inhibition of 87%. In assay [3], the IC50 came to 1.97 µM.
Take `COC(=O)c1cc(-c2ccc(/C=C3/S/C(=N/c4ccccc4)N(CCCN(C)C)C3=O)o2)ccc1Cl`: the inhibition entry in the assay with Helicobacter pylori [4] was “inactive”.
The compound `COCCN1C(=O)/C(=C\c2ccc(-c3ccc(Cl)c(C(=O)O)c3)o2)S/C1=N/c1ccc(OC)cc1` displayed an inhibition in the assay on Helicobacter pylori [4] of 15.4%.
Regarding `O=C(N/N=C/c1cc(Br)c(O)c(Br)c1O)c1ccc(Oc2ccccc2)cc1`, the MIC result in the assay with Helicobacter pylori [1] and in the assay on Helicobacter pylori [2] was “inactive” each time. In assay [3], this compound returned an IC50 of 12.8 µM.
In the case of `COCCN1C(=O)/C(=C\c2ccc(-c3ccc(Cl)c(C(=O)O)c3)o2)S/C1=N/c1ccc2ccccc2c1`, in the assay on Helicobacter pylori [4], the inhibition was 32.2%.
Regarding `COCCN1C(=O)/C(=C\c2ccc(-c3ccc(Cl)c(C(=O)OC)c3)o2)S/C1=N/c1cccc(F)c1`, in the assay with Helicobacter pylori [4], the inhibition result is “inactive”.
On the same count and under the same terms, with `COCCN1C(=O)/C(=C\c2ccc(-c3ccc(Cl)cc3)o2)S/C1=N/c1ccccc1` the entry was “inactive”; with `O=C(N/N=C/c1cc(Br)c(O)c(Br)c1O)c1ccccc1`, 38.8%.
In the assay with Helicobacter pylori [4], `O=C(N/N=C/c1cc(Br)c(O)c(Br)c1O)c1cccnc1` yielded an inhibition of 71.4%. In assay [3], this compound registered a half-inhibitory concentration (IC50) of 39.8 µM.
Turning to `COCCN1C(=O)/C(=C\c2ccc(-c3ccc(Cl)c(C(=O)OC)c3)o2)S/C1=N/c1ccccc1`, the inhibition entry in the assay with Helicobacter pylori [4] is “inactive”.
Consider `COc1c(Br)cc(/C=N/NC(=O)c2cccnc2)c(OC)c1Br`, for which the inhibition in the assay on Helicobacter pylori [4] turned out to be 64.4%.
Consider `O=C(N/N=C/c1cc(Br)c(O)c(Br)c1O)c1ccc2cc(O)ccc2c1`, for which the MIC against Helicobacter pylori [1] and in the assay on Helicobacter pylori [2] was 100 µg/mL (≈ 208 µM) throughout. Moreover, the IC50 in assay [3] is 8.77 µM.
Take `O=C(N/N=C/c1cc(Br)c(O)c(Br)c1O)c1ccc2ccccc2c1`: the MIC is 50 µg/mL (≈ 108 µM) in the assay with Helicobacter pylori [1] and 100 µg/mL (≈ 215 µM) against Helicobacter pylori [2]. In addition, the inhibition in the assay on Helicobacter pylori [4] is 92.6%.
As to `COCCN1C(=O)/C(=C\c2ccc(-c3ccc(Cl)c(C(=O)OC)c3)o2)S/C1=N/c1cccc(Br)c1`, in the assay with Helicobacter pylori [4], the inhibition was found to be 12%.
With `O=C(N/N=C/c1cc(Br)c(O)c(Br)c1O)c1cccc(Br)c1`, the MIC in the assay with Helicobacter pylori [1] and with Helicobacter pylori [2] was 100 µg/mL (≈ 203 µM) in each case. Moreover, the inhibition in the assay on Helicobacter pylori [4] was 96%.
In the assay on Helicobacter pylori [4], `O=C(N/N=C/c1cc(Br)c(O)c(Br)c1O)c1cccc(F)c1` gave an inhibition of 23.3%.
On to `COC(=O)c1cc(-c2ccc(/C=C3/S/C(=N/c4ccccc4)N(CCN4CCCC4)C3=O)o2)ccc1Cl`, for which the inhibition entry in the assay on Helicobacter pylori [4] is “inactive”.
Still for that read-out and setting: next, `O=C(N/N=C/c1cc(Br)c(O)c(Br)c1O)c1ccncc1`: 36.4%.
As to `CC(C)(C)c1ccc(C(=O)N/N=C/c2cc(Br)c(O)c(Br)c2O)cc1`, the MIC in the assay with Helicobacter pylori [1] stood at 50 µg/mL (≈ 106 µM); with Helicobacter pylori [2] it was 100 µg/mL (≈ 213 µM). Further, the inhibition with Helicobacter pylori [4] came to 74.4%.
In the case of `CC(=O)N/N=C/c1cc(Br)c(O)c(Br)c1O`, the inhibition with Helicobacter pylori [4] was found to be 15.2%.
Same read-out and setting: next, `O=C(Cc1ccc(O)cc1)N/N=C/c1cc(Br)c(O)c(Br)c1O`: 50%.
Take `O=C(N/N=C/c1ccc(O)cc1)c1cccnc1`: the inhibition with Helicobacter pylori [4] stood at 15.1%.
On to `O=C(N/N=C/c1cc(Br)c(O)c(Br)c1O)c1cc(C(F)(F)F)cc(C(F)(F)F)c1`, for which the values for the MIC against Helicobacter pylori [1] and in the assay on Helicobacter pylori [2] were 100 µg/mL (≈ 182 µM) and 50 µg/mL (≈ 90.9 µM), respectively. The compound also showed a half-inhibitory concentration (IC50) in assay [3] of 2.13 µM.
